≈ marks a conversion by molar mass, not a printed value.
Columns and labels:
[1] = tested on: Staphylococcus aureus; assay: Antibacterial activity against Staphylococcus aureus ATCC 29213 after 16 to 22 hrs by broth microdilution method; type: functional
Method in brief: (§1)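 Broth microdilution per the CLSI approved standard (sixth edition), using two-fold serial dilutions of compound in Mueller–Hinton broth. Stocks at 5 mg/ml in DMF. Inoculum came from a direct colony suspension adjusted by turbidity to about 5 × 10⁴ CFU/well final. Trays were incubated at 35 °C for 16–22 h. MIC is the lowest concentration completely inhibiting growth (99% inhibition).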

[2] = tested on: Streptococcus pneumoniae; assay: Antibacterial activity against erythromycin-susceptible Streptococcus pneumoniae after 16 to 22 hrs by broth microdilution method; type: functional
Method in brief: (§2)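 Streptococci tested by CLSI broth microdilution in Mueller–Hinton broth with 5% horse serum, using two-fold serial dilutions. Compounds were dissolved in DMF at 5 mg/ml (stock). Inoculum was a turbidity-adjusted direct colony suspension giving about 5 × 10⁴ CFU/well. Trays were held at 35 °C for 16–22 h. MIC is the lowest concentration completely inhibiting growth (99%).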

[3] = tested on: Streptococcus pneumoniae; assay: Antibacterial activity against efflux-mediated macrolide-resistant Streptococcus pneumoniae after 16 to 22 hrs by broth microdilution method; type: functional
Method in brief: (§3)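 Two-fold serial dilutions in microdilution trays, following the CLSI dilution standard for aerobic bacteria. Medium was Mueller–Hinton broth with 5% horse serum for streptococci. Stocks were made at 5 mg/ml in DMF. Inoculum came from a direct colony suspension adjusted by turbidity to about 5 × 10⁴ CFU/well final. Incubation was at 35 °C for 16–22 h. MIC is the lowest concentration completely inhibiting growth (99% inhibition).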

[4] = tested on: Streptococcus pneumoniae; assay: Antibacterial activity against constitutive macrolide-lincosamide-streptogramin-resistant Streptococcus pneumoniae after 16 to 22 hrs by broth microdilution method; type: functional; method in brief: as §3
[5] = tested on: Streptococcus pyogenes; assay: Antibacterial activity against erythromycin-susceptible Streptococcus pyogenes after 16 to 22 hrs by broth microdilution method; type: functional; method in brief: as §2
[6] = tested on: Streptococcus pyogenes; assay: Antibacterial activity against inducible macrolide-lincosamide-streptogramin-resistant Streptococcus pyogenes 16 to 22 hrs by broth microdilution method; type: functional; method in brief: as §3
[7] = tested on: Streptococcus pyogenes; assay: Antibacterial activity against efflux-mediated macrolide-resistance Streptococcus pyogenes after 16 to 22 hrs by broth microdilution method; type: functional; method in brief: as §3
[8] = tested on: Moraxella catarrhalis; assay: Antibacterial activity against Moraxella catarrhalis ATCC 23246 after 16 to 22 hrs by broth dilution method; type: functional; method in brief: as §1
[9] = tested on: Haemophilus influenzae; assay: Antibacterial activity against Haemophilus influenzae ATCC 49247 after 16 to 22 hrs by broth dilution method; type: functional
Method in brief: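 Microdilution trays following the CLSI standard, with two-fold serial dilutions in supplemented broth suited to H. influenzae. DMF stocks at 5 mg/ml. Inoculum prepared from a turbidity-adjusted direct colony suspension to about 5 × 10⁴ CFU/well final. Incubated at 35 °C for 16–22 h. MIC is the lowest concentration giving complete (99%) growth inhibition.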

[10] = tested on: Enterococcus faecalis; assay: Antibacterial activity against Enterococcus faecalis ATCC 29212 after 16 to 22 hrs by broth dilution method; type: functional; method in brief: as §1
[11] = tested on: Escherichia coli; assay: Antibacterial activity against Escherichia coli ATCC 25922 after 16 to 22 hrs by broth dilution method; type: functional; method in brief: as §1
[12] = Chemical stability in 0.01 M artificial gastric juice assessed as half life at 37 degC; type: physicochemical
Method in brief: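 Acid degradation followed as pseudo-first-order kinetics. Rate constants came from an exponential fit of reactant concentration versus time, and t1/2 was calculated from k.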

## CC[C@H]1OC(=O)[C@H](C)[C@@H](O[C@H]2C[C@@](C)(OC)[C@@H](O)[C@H](C)O2)[C@H](C)[C@@H](O[C@@H]2O[C@H](C)C[C@H](N(C)C)[C@H]2O)[C@](C)(O)C[C@@H](C)CN(CCCN(CCC#N)C(=S)NCCCc2ccccc2)[C@H](C)[C@@H](O)[C@]1(C)O
[1]
  MIC: 1 µg/mL (≈ 0.978 µM)
[2]
  MIC: ≤ 0.125 µg/mL
[3]
  MIC: 32 µg/mL (≈ 31.3 µM)
[4]
  MIC: 32 µg/mL (≈ 31.3 µM)
[5]
  MIC: ≤ 0.125 µg/mL
[6]
  MIC: 8 µg/mL (≈ 7.82 µM)
[7]
  MIC: 16 µg/mL (≈ 15.6 µM)
[8]
  MIC: 4 µg/mL (≈ 3.91 µM)
[9]
  MIC: 4 µg/mL (≈ 3.91 µM)
[10]
  MIC: 16 µg/mL (≈ 15.6 µM)
[11]
  MIC: 16 µg/mL (≈ 15.6 µM)

## CC[C@H]1OC(=O)[C@H](C)[C@@H](O[C@H]2C[C@@](C)(OC)[C@@H](O)[C@H](C)O2)[C@H](C)[C@@H](O[C@@H]2O[C@H](C)C[C@H](N(C)C)[C@H]2O)[C@](C)(O)C[C@@H](C)CN(CCCN(CCC#N)C(=S)Nc2ccccc2)[C@H](C)[C@@H](O)[C@]1(C)O
[1]
  MIC: 2 µg/mL (≈ 2.04 µM)
[2]
  MIC: ≤ 0.125 µg/mL
[3]
  MIC: 32 µg/mL (≈ 32.6 µM)
[4]
  MIC: > 64 µg/mL
[5]
  MIC: ≤ 0.125 µg/mL
[6]
  MIC: 32 µg/mL (≈ 32.6 µM)
[7]
  MIC: 32 µg/mL (≈ 32.6 µM)
[8]
  MIC: 4 µg/mL (≈ 4.08 µM)
[9]
  MIC: 16 µg/mL (≈ 16.3 µM)
[10]
  MIC: > 64 µg/mL
[11]
  MIC: > 64 µg/mL

## CC[C@H]1OC(=O)[C@H](C)[C@@H](O[C@H]2C[C@@](C)(OC)[C@@H](O)[C@H](C)O2)[C@H](C)[C@@H](O[C@@H]2O[C@H](C)C[C@H](N(C)C)[C@H]2O)[C@](C)(O)C[C@@H](C)CN(CCCN(CCC#N)C(=O)Nc2cccc3ccccc23)[C@H](C)[C@@H](O)[C@]1(C)O
[1]
  MIC: 1 µg/mL (≈ 0.986 µM)
[2]
  MIC: ≤ 0.125 µg/mL
[3]
  MIC: 16 µg/mL (≈ 15.8 µM)
[4]
  MIC: 64 µg/mL (≈ 63.1 µM)
[5]
  MIC: ≤ 0.125 µg/mL
[6]
  MIC: 8 µg/mL (≈ 7.89 µM)
[7]
  MIC: 8 µg/mL (≈ 7.89 µM)
[8]
  MIC: 0.5 µg/mL (≈ 0.493 µM)
[9]
  MIC: 4 µg/mL (≈ 3.94 µM)
[10]
  MIC: 16 µg/mL (≈ 15.8 µM)
[11]
  MIC: 8 µg/mL (≈ 7.89 µM)
[12]
  half-life: 1.8 h

## CC[C@H]1OC(=O)[C@H](C)[C@@H](O[C@H]2C[C@@](C)(OC)[C@@H](O)[C@H](C)O2)[C@H](C)[C@@H](O[C@@H]2O[C@H](C)C[C@H](N(C)C)[C@H]2O)[C@](C)(O)C[C@@H](C)CN(CCCN(CCC#N)C(=O)NC(C)c2cccc3ccccc23)[C@H](C)[C@@H](O)[C@]1(C)O (some centres not stated)
[1]
  MIC: 2 µg/mL (≈ 1.92 µM)
[2]
  MIC: ≤ 0.125 µg/mL
[3]
  MIC: 32 µg/mL (≈ 30.7 µM)
[4]
  MIC: 16 µg/mL (≈ 15.3 µM)
[5]
  MIC: ≤ 0.125 µg/mL
[6]
  MIC: 8 µg/mL (≈ 7.67 µM)
[7]
  MIC: 8 µg/mL (≈ 7.67 µM)
[8]
  MIC: 0.5 µg/mL (≈ 0.48 µM)
[9]
  MIC: 2 µg/mL (≈ 1.92 µM)
[10]
  MIC: 16 µg/mL (≈ 15.3 µM)
[11]
  MIC: 32 µg/mL (≈ 30.7 µM)

## CC[C@H]1OC(=O)[C@H](C)[C@@H](O[C@H]2C[C@@](C)(OC)[C@@H](O)[C@H](C)O2)[C@H](C)[C@@H](O[C@@H]2O[C@H](C)C[C@H](N(C)C)[C@H]2O)[C@](C)(O)C[C@@H](C)CN(CCCN(CCC#N)C(=S)Nc2cccc3ccccc23)[C@H](C)[C@@H](O)[C@]1(C)O
[1]
  MIC: 4 µg/mL (≈ 3.88 µM)
[2]
  MIC: ≤ 0.125 µg/mL
[3]
  MIC: 16 µg/mL (≈ 15.5 µM)
[4]
  MIC: 64 µg/mL (≈ 62.1 µM)
[5]
  MIC: ≤ 0.125 µg/mL
[6]
  MIC: 32 µg/mL (≈ 31.1 µM)
[7]
  MIC: 32 µg/mL (≈ 31.1 µM)
[8]
  MIC: 4 µg/mL (≈ 3.88 µM)
[9]
  MIC: 8 µg/mL (≈ 7.76 µM)
[10]
  MIC: 32 µg/mL (≈ 31.1 µM)
[11]
  MIC: 8 µg/mL (≈ 7.76 µM)

## CC[C@H]1OC(=O)[C@H](C)[C@@H](O[C@H]2C[C@@](C)(OC)[C@@H](O)[C@H](C)O2)[C@H](C)[C@@H](O[C@@H]2O[C@H](C)C[C@H](N(C)C)[C@H]2O)[C@](C)(O)C[C@@H](C)CN(CCCN(CCC#N)C(=S)NCc2ccccc2)[C@H](C)[C@@H](O)[C@]1(C)O
[1]
  MIC: 1 µg/mL (≈ 1.01 µM)
[2]
  MIC: ≤ 0.125 µg/mL
[3]
  MIC: 16 µg/mL (≈ 16.1 µM)
[4]
  MIC: 64 µg/mL (≈ 64.4 µM)
[5]
  MIC: ≤ 0.125 µg/mL
[6]
  MIC: 16 µg/mL (≈ 16.1 µM)
[7]
  MIC: 8 µg/mL (≈ 8.05 µM)
[8]
  MIC: 1 µg/mL (≈ 1.01 µM)
[9]
  MIC: 4 µg/mL (≈ 4.02 µM)
[10]
  MIC: 32 µg/mL (≈ 32.2 µM)
[11]
  MIC: 16 µg/mL (≈ 16.1 µM)

## CC[C@H]1OC(=O)[C@H](C)[C@@H](O[C@H]2C[C@@](C)(OC)[C@@H](O)[C@H](C)O2)[C@H](C)[C@@H](O[C@@H]2O[C@H](C)C[C@H](N(C)C)[C@H]2O)[C@](C)(O)C[C@@H](C)CN(CCCN(CCC#N)C(=S)NCCc2ccccc2)[C@H](C)[C@@H](O)[C@]1(C)O
[1]
  MIC: 1 µg/mL (≈ 0.992 µM)
[2]
  MIC: ≤ 0.125 µg/mL
[3]
  MIC: 32 µg/mL (≈ 31.7 µM)
[4]
  MIC: 64 µg/mL (≈ 63.5 µM)
[5]
  MIC: ≤ 0.125 µg/mL
[6]
  MIC: 8 µg/mL (≈ 7.93 µM)
[7]
  MIC: 16 µg/mL (≈ 15.9 µM)
[8]
  MIC: 2 µg/mL (≈ 1.98 µM)
[9]
  MIC: 4 µg/mL (≈ 3.97 µM)
[10]
  MIC: 32 µg/mL (≈ 31.7 µM)
[11]
  MIC: 16 µg/mL (≈ 15.9 µM)

## CC[C@H]1OC(=O)[C@H](C)[C@@H](O[C@H]2C[C@@](C)(OC)[C@@H](O)[C@H](C)O2)[C@H](C)[C@@H](O[C@@H]2O[C@H](C)C[C@H](N(C)C)[C@H]2O)[C@](C)(O)C[C@@H](C)CN(CCCNC(=O)Nc2cccc3ccccc23)[C@H](C)[C@@H](O)[C@]1(C)O
[1]
  MIC: 0.5 µg/mL (≈ 0.52 µM)
[2]
  MIC: ≤ 0.125 µg/mL
[3]
  MIC: 4 µg/mL (≈ 4.16 µM)
[4]
  MIC: > 64 µg/mL
[5]
  MIC: ≤ 0.125 µg/mL
[6]
  MIC: 2 µg/mL (≈ 2.08 µM)
[7]
  MIC: 4 µg/mL (≈ 4.16 µM)
[8]
  MIC: 0.5 µg/mL (≈ 0.52 µM)
[9]
  MIC: 1 µg/mL (≈ 1.04 µM)
[10]
  MIC: 4 µg/mL (≈ 4.16 µM)
[11]
  MIC: 8 µg/mL (≈ 8.32 µM)
[12]
  half-life: 1.98 h

## CC[C@H]1OC(=O)[C@H](C)[C@@H](O[C@H]2C[C@@](C)(OC)[C@@H](O)[C@H](C)O2)[C@H](C)[C@@H](O[C@@H]2O[C@H](C)C[C@H](N(C)C)[C@H]2O)[C@](C)(O)C[C@@H](C)CN(CCCN(CCC#N)C(=O)Nc2ccc3ccccc3c2)[C@H](C)[C@@H](O)[C@]1(C)O
[1]
  MIC: 1 µg/mL (≈ 0.986 µM)
[2]
  MIC: ≤ 0.125 µg/mL
[3]
  MIC: 16 µg/mL (≈ 15.8 µM)
[4]
  MIC: 32 µg/mL (≈ 31.5 µM)
[5]
  MIC: ≤ 0.125 µg/mL
[6]
  MIC: 16 µg/mL (≈ 15.8 µM)
[7]
  MIC: 8 µg/mL (≈ 7.89 µM)
[8]
  MIC: 1 µg/mL (≈ 0.986 µM)
[9]
  MIC: 2 µg/mL (≈ 1.97 µM)
[10]
  MIC: 16 µg/mL (≈ 15.8 µM)
[11]
  MIC: 32 µg/mL (≈ 31.5 µM)

## CC[C@H]1OC(=O)[C@H](C)[C@@H](O[C@H]2C[C@@](C)(OC)[C@@H](O)[C@H](C)O2)[C@H](C)[C@@H](O[C@@H]2O[C@H](C)C[C@H](N(C)C)[C@H]2O)[C@](C)(O)C[C@@H](C)CN(C)[C@H](C)[C@@H](O)[C@]1(C)O [AZITHROMYCIN]
[1]
  MIC: 0.5 µg/mL (≈ 0.668 µM)
[2]
  MIC: ≤ 0.125 µg/mL
[3]
  MIC: 8 µg/mL (≈ 10.7 µM)
[4]
  MIC: 64 µg/mL (≈ 85.4 µM)
[5]
  MIC: ≤ 0.125 µg/mL
[6]
  MIC: 8 µg/mL (≈ 10.7 µM)
[7]
  MIC: 4 µg/mL (≈ 5.34 µM)
[8]
  MIC: ≤ 0.125 µg/mL
[9]
  MIC: 1 µg/mL (≈ 1.34 µM)
[10]
  MIC: 8 µg/mL (≈ 10.7 µM)
[11]
  MIC: 2 µg/mL (≈ 2.67 µM)
